Tests used:
[1] = Selectivity index, ratio of CC50 for human MT2 cells to EC50 for HIV1 3B replication in human MT2 cells exposed to light; assay type: toxicity, cell-based; details: read-out: Ratio CC50/EC50
MT2 = experiment: Cytotoxicity against human MT2 cells after 4 days by XTT assay; assay type: cell-based; details: mt2, 96 h
Outline: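 Graded compound concentrations mixed with equal volume of MT-2 cells (5×10^5/mL), 37 °C for 4 days. XTT (1 mg/mL) with 0.02 μM phenazine methosulphate added, absorbance at 450 nm read after 4 h; CC50 calculated with CalcuSyn.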

[2] = test system: Human immunodeficiency virus 1; experiment: Antiviral activity against HIV1 isolate 94UG103 replication in human PBMC assessed as inhibition of p24 production after 7 days by ELISA; details: Human immunodeficiency virus 1, isolate 94UG103, 168 h
[3] = test system: Human immunodeficiency virus 1; experiment: Antiviral activity against HIV1 3B replication in human MT2 cells exposed to light assessed as inhibition of p24 production after 4 days by ELISA; details: Human immunodeficiency virus 1, 3B, MT2, 96 h
[4] = test system: Human immunodeficiency virus 1; experiment: Antiviral activity against HIV1 3B replication in human MT2 cells under dark condition assessed as inhibition of p24 production after 4 days by ELISA; details: Human immunodeficiency virus 1, 3B, MT2, 96 h

With `O=C(O)c1cc(-c2ccc(/C=C3\SC(=S)N(CCc4ccccc4)C3=O)o2)cnc1Br` as the compound, how does the selectivity ratio [1] read?
The selectivity ratio was 40.

And the CC50 (MT2)?
Its CC50 is 5530 nM.

And the EC50 [2]?
The EC50 was 353 nM.

What about the EC50 [3] of the same compound?
The EC50 was 268 nM.

And the EC50 [4]?
The EC50 was 227 nM.

Which results are given for `CCc1ccc(-c2ccc(/C=C3\SC(=S)N(CCc4ccccc4)C3=O)o2)cc1C(=O)O`?
selectivity ratio [1]: 215; CC50 (MT2): 17400 nM; EC50 [2]: 177 nM; EC50 [3]: 81 nM; EC50 [4]: 30 nM

What does the source list for `O=C(O)c1cc(-c2ccc(/C=C3\SC(=S)N(CCc4ccccc4)C3=O)o2)ccc1Cl`?
selectivity ratio [1]: 330; CC50 (MT2): 16800 nM; EC50 [2]: 73 nM; EC50 [3]: 51 nM; EC50 [4]: 17 nM

With `O=C(O)c1cc(-c2ccc(/C=C3\SC(=S)N(CCc4ccccc4)C3=O)o2)ccc1Br` as the compound, how does the selectivity ratio [1] read?
Its selectivity ratio is 10.

And the CC50 (MT2)?
Its CC50 is 3290 nM.

What about the EC50 [2] of the same compound?
Its EC50 is 165 nM.

And the EC50 [3]?
Its EC50 is 317 nM.

And the EC50 [4]?
Its EC50 is 158 nM.

Which results are given for `O=C(O)c1cncc(-c2ccc(/C=C3\SC(=S)N(CCc4ccccc4)C3=O)o2)c1`?
selectivity ratio [1]: 915; CC50 (MT2): 38400 nM; EC50 [2]: 442 nM; EC50 [3]: 42 nM; EC50 [4]: 71 nM

What does the source list for `Cc1c(C(=O)O)cccc1-c1ccc(/C=C2\SC(=S)N(CCc3ccccc3)C2=O)o1`?
selectivity ratio [1]: 624; CC50 (MT2): 26800 nM; EC50 [2]: 648 nM; EC50 [3]: 43 nM; EC50 [4]: 92 nM

For `O=C(O)c1cccc(-c2ccc(/C=C3\SC(=S)N(CCc4ccccc4)C3=O)o2)c1`, which selectivity ratio [1] is on record?
The selectivity ratio was 440.

What about the CC50 (MT2) of the same compound?
Its CC50 is 19400 nM.

And the EC50 [2]?
The EC50 was 74 nM.

And the EC50 [3]?
The EC50 was 44 nM.

What about the EC50 [4] of the same compound?
The EC50 was 98 nM.

Which selectivity ratio [1] does the source give for `Cc1ccc(-c2ccc(/C=C3\SC(=S)N(CCc4ccccc4)C3=O)o2)cc1C(=O)O` here?
Its selectivity ratio is 426.

And the CC50 (MT2)?
The CC50 was 42100 nM.

What about the EC50 [2] of the same compound?
The EC50 was 70 nM.

And the EC50 [3]?
The EC50 was 99 nM.

What about the EC50 [4] of the same compound?
Its EC50 is 31 nM.

Which results are given for `O=C(O)c1cccc(-c2ccc(/C=C3\SC(=S)N(CCc4ccccc4)C3=O)o2)c1Cl`?
selectivity ratio [1]: 105; CC50 (MT2): 6730 nM; EC50 [2]: 33 nM; EC50 [3]: 64 nM; EC50 [4]: 78 nM

What does the source list for `COc1ccc(-c2ccc(/C=C3\SC(=S)N(CCc4ccccc4)C3=O)o2)cc1C(=O)O`?
selectivity ratio [1]: 22; CC50 (MT2): 28700 nM; EC50 [2]: 2230 nM; EC50 [3]: 1300 nM; EC50 [4]: 266 nM

What does the source list for `O=C(O)c1cc(-c2ccc(/C=C3\SC(=S)N(CCc4ccccc4)C3=O)o2)cnc1Cl`?
selectivity ratio [1]: 165; CC50 (MT2): 38400 nM; EC50 [2]: 598 nM; EC50 [3]: 232 nM; EC50 [4]: 1010 nM

For `O=C(O)c1cc(-c2ccc(/C=C3\SC(=S)N(CCc4ccccc4)C3=O)o2)ccc1F`, which selectivity ratio [1] is on record?
The selectivity ratio was 380.

What about the CC50 (MT2) of the same compound?
Its CC50 is 27000 nM.

What about the EC50 [2] of the same compound?
The EC50 was 246 nM.

What about the EC50 [3] of the same compound?
The EC50 was 71 nM.

What about the EC50 [4] of the same compound?
The EC50 was 291 nM.

Which results are given for `Cc1c(C(=O)O)cncc1-c1ccc(/C=C2\SC(=S)N(CCc3ccccc3)C2=O)o1`?
selectivity ratio [1]: 202; CC50 (MT2): 78900 nM; EC50 [2]: 4040 nM; EC50 [3]: 390 nM; EC50 [4]: 538 nM

Which selectivity ratio [1] does the source give for `O=C(O)c1cccc(-c2ccc(/C=C3\SC(=S)N(CCc4ccccc4)C3=O)o2)c1F` here?
Its selectivity ratio is 835.

And the CC50 (MT2)?
Its CC50 is 78300 nM.

And the EC50 [2]?
The EC50 was 801 nM.

What about the EC50 [3] of the same compound?
Its EC50 is 94 nM.

What about the EC50 [4] of the same compound?
Its EC50 is 59 nM.

Which selectivity ratio [1] does the source give for `O=C(O)c1cc(-c2ccc(/C=C3\SC(=S)N(CCc4ccccc4)C3=O)o2)ccc1O` here?
Its selectivity ratio is 12.

What about the CC50 (MT2) of the same compound?
The CC50 was 14800 nM.

And the EC50 [2]?
The EC50 was 2660 nM.

And the EC50 [3]?
Its EC50 is 1280 nM.

And the EC50 [4]?
Its EC50 is 261 nM.
